Assay outcomes as filed in PubChem.
BAP1 block = human BAP1 deubiquitinase inhibition. recombinant BAP1, Ub-AMC hydrolysis fluorescence kinetic; hits give low values. calls only at 20 µM. 72,000 tested, 0.48% active. AID 436;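 active = activity remaining at or below 50% of control, provided the compound also passes the data quality filters; inactive = the rest, including low values that fail the filters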;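 note: 100% = DMSO wells rate and 0% = substrate alone blank rate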
M1 agonist = activates the M1 muscarinic receptor. CHO-M1 cells, Fluo-4 calcium fluorescence, agonist mode; hits give high values. B-score at 10 µM. 64,000 tested, 3% active;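 active = fluorescence rise, raw or as B-score row- and column-corrected plate score, outside the 99.7% band of its plate's samples, either direction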
Hsp90 inh = displaces geldanamycin probe from tumor Hsp90; P07900; NCI-N417 lysate Hsp90, Cy3B-geldanamycin FP displacement; inhibition, % at 30 µM; 64,000 tested, 0.35% active; AID 429;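 active = inhibition above 50%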;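 note: 0% = tracer plus lysate wells and 100% = tracer alone without lysate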
tolC growth inh = blocks growth of E. coli BW25113 tolC mutant; OD615; growth inhibition, % at 10 µM (by protocol); 65,000 tested, 2.2% active;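 active = growth inhibition at or above a cutoff equal to the mean over every tested compound plus 3 SD, cut at about 60% in these data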;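 note: growth measured after 20 h incubation at 37 °C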
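signal = optical density read at 615 nm | test system = E. coli ΔtolC::kan strain BW25113 | timing = 20 h compound exposure of bacteria at 37 °C | buffer or medium = LB medium plus 50 µg/mL kanamycin | compound dosing = 10 µM final, single dose | evaluation = % inhibition of E. coli growth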
M1 antag = antagonists of rat M1 muscarinic receptor. P08482. B-score at 10 µM. 64,000 tested, 3.4% active. CHO-M1 cells, Fluo-4 calcium, ACh EC80 antagonist mode; hits give low values;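 active = calcium fluorescence response, raw or row-and-column corrected B-score, differing from the plate sample mean either way at a set confidence level, mostly lower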
Target sequence (P08482 whole entry, looked up): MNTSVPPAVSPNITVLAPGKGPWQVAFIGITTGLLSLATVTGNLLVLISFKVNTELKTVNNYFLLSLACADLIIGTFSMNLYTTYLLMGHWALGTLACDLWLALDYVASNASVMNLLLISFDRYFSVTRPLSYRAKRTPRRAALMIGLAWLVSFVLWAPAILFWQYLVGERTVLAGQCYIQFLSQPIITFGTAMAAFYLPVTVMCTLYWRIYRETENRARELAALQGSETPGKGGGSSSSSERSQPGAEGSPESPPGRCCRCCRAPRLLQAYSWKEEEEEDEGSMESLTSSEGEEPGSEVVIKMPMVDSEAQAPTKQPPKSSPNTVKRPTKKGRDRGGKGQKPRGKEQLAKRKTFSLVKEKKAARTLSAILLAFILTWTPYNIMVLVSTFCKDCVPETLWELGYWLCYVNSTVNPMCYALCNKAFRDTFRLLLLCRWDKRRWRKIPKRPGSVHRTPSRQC
Ecoli WT expand = E. coli BW25113 growth inhibition, expanded screen. OD600 absorbance. growth inhibition, % at 100 µM. 98,000 tested, 0.15% active;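 active = growth inhibition above about 50% at one test dose, limit read from the data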;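 note: growth measured after 20 h incubation at 37 °C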
M1 agonist conf = confirmation of rat M1 muscarinic receptor agonists. shares compounds with M1 agonist. CHO-M1 cells, Fluo-4 calcium fluorescence, agonist mode; actives lie on both sides. fluorescence change (max-min) at 10 µM. 1,700 tested, 19% active. AID 1488;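 active = fluorescence change differs from the solvent-only DMSO control mean at a set confidence level in both duplicate runs; inconclusive = differs from solvent-only control mean in just one of two runs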;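 note: an EC20 dose of acetylcholine follows compound addition during the same imaging run; raw fluorescence intensity difference in instrument units with no normalization to controls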
M4 ag counter = counter-screen for M1 agonists: activity at rat M4 receptor; fluorescence change (max-min) at 10 µM; CHO M4/Gqi5 cells, Fluo-4 calcium fluorescence, agonist mode; actives lie on both sides; 1,700 tested, 9% active; shares compounds with M1 agonist;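 active = fluorescence change differing from the plate's solvent-only control wells at 99.7% confidence in both duplicates, whether higher or lower; inconclusive = differs from solvent controls in only one of two duplicates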
* marks the source's active call; other numbers are inactive results; i = inactive; ? = inconclusive; . = no result shown. Only some compounds are listed: those with a hit (about 5.1% of all), similar ones and a draw of the others.

SMILES	BAP1 block	M1 agonist	Hsp90 inh	tolC growth inh	M1 antag	Ecoli WT expand	M1 agonist conf	M4 ag counter
Cc1c(C(=O)NCCC2=CCCCC2)oc2ccc(S(=O)(=O)N3CCC4(CC3)OCCO4)cc12	i	9*	-1	22	-1.4	-12	-17	?
O=C(Cn1nc(-c2ccccc2)nc1-c1ccccc1)Nc1ccc(Br)cc1	i	.	.	.	.	.	.	.
CC(C)CC(C(=O)Nc1oc(-c2ccco2)c(-c2ccco2)c1C#N)N1C(=O)c2ccccc2C1=O (stereo not given)	.	13*	-28	17	-1.9*	-3	-5.6	-33
CCN(C(=O)COc1cc(=O)n(CC)c2ccccc12)c1cc(Cl)ccc1OC	i	7.8*	-2	16	-0.23	0	?	-44
CC(C)CCn1c(SCC(=O)OCn2nnc3ccccc3c2=O)nc2ccccc2c1=O	i	3.7*	-3	14	-0.044	-2	-11	-39
CCOc1ccc(-n2nc3ccc(NC(=O)c4ccc(-c5cccc([N+](=O)[O-])c5)o4)cc3n2)cc1	i	.	.	.	.	.	.	.
COc1ccc(N(CC(=O)NC2CCCC2)C(=O)Cn2nnc(-c3ccc(C)cc3)n2)cc1OC	i	13*	-1	17	0.022	-15	?	-59
CC(=O)c1ccc(NC(=O)c2noc3c2CCCCC3)cc1	i	0.25	0	-12	-0.21	3	.	.
CC1Cc2ccccc2N1C(=O)CCNS(=O)(=O)c1cccc2nsnc12 (stereo not given)	i	2.7*	-1	6	-0.04	1	?	?
O=C1OCc2ccc(NC(=O)C3CCCCC3)cc21	i	-3.3*	-2	-14	-1	-2	-36*	-69
COC(=O)CSc1nc(-c2ccccc2)cc(-c2ccco2)c1C#N	i	-0.38	-8	-2	-0.33	-6	.	.
CC(=O)Nc1ccc(NC2=CC(=O)CC(C)(C)C2)cc1	i	11*	3	-24	0.22	4	?	-82
O=c1oc(C=Cc2ccc([N+](=O)[O-])s2)nc2ccccc12	i	.	.	.	.	.	.	.
COc1ccc(-c2nnc3sc(COc4ccccc4)nn23)cc1	i	-1.1	15	22	-0.035	-16	.	.
CCn1c(CNC(=O)c2ccco2)nnc1SCC(=O)Nc1cc(C)c(C)cc1Br	.	.	.	.	.	-4	.	.
O=C(Nc1ncnc2c1ncn2C1OC(COC(=O)c2ccccc2)C(F)C1O)c1ccccc1 (stereo not given)	i	2.6*	-3	5	-1.1	-1	-11	-12
CCCCSc1nc2c(c(=O)[nH]c(=O)n2C)n1CCc1ccccc1	i	-0.0089	-1	17	-0.035	.	.	.
CCOC(=O)c1c(C)[nH]c(C=Nc2ccccc2)c1O	i	-2.2*	-5	-37	-0.98	4	-20	-33
COC(=O)c1cc(N)cc([N+](=O)[O-])c1	i	.	.	.	.	.	.	.
Cc1cccn2c(=O)c3cc(C(=O)NCc4ccco4)c(=N)n(CCc4ccccc4)c3nc12	.	5.3*	-2	65*	-6.2*	.	31	-28
O=C(NC1CCCC1)c1cnn2c(C(F)(F)F)cc(-c3ccc4c(c3)OCO4)nc12	i	14*	3	14	-0.86	3	23	8.7
Cc1cccc(NC(=O)c2sc3nc(-c4ccccc4)cn3c2C)n1	i	2.4*	-5	1	-0.72	-18	?	-43
CCN1CC=C2C(C#N)=C(N)C(C#N)(C#N)C(CCc3ccccc3)C2C1 (stereo not given)	i	32*	-6	4	-2.5*	-4	247*	?
Cc1ccc(-c2cc(C(F)F)nc(N3CCC(C)CC3)n2)cc1	i	4.2*	1	-1	0.71	-6	3.3	-8.7
CCOC(=O)c1coc(CNC(=O)c2c(C)oc3c2CCCC3)c1	i	15*	-6	9	0.27	13	?	-49
SMILES	BAP1 block	M1 agonist	Hsp90 inh	tolC growth inh	M1 antag	Ecoli WT expand	M1 agonist conf	M4 ag counter
O=C(NC1CCCCC1)c1ccc(Cn2cc(Br)cn2)o1	i	0.6	-10	-3	0.73	6	.	.
COc1cc2c(cc1NC(=O)c1ccc(Br)o1)oc1ccccc12	i	.	.	.	.	.	.	.
C(=N\Nc1nc2ccccc2s1)/c1cccs1	.	.	.	.	.	1	.	.
NC(=O)CSc1nnc(-c2cc3ccccc3o2)n1Cc1ccccc1	i	-1.1	-4	-7	0.12	0	.	.
CS(=O)(=O)N1CCc2cc(S(=O)(=O)Nc3ccc4c(c3)OCCO4)ccc21	i	1.8*	-3	-4	-1.1	4	8.9	-23
O=C1c2cccnc2C(=O)N1Cc1ccco1	i	0.69	-1	-5	0.29	-1	.	.
COc1cccc(C2C=C(c3ccc(OC)cc3OC)Nc3nnnn32)c1 (stereo not given)	i	3.3*	-12	15	0.62	-8	37	8.4
COc1cccc(C(=O)N2CCN(C(=O)c3cccc(F)c3)CC2)c1	i	0.17	0	-7	0.8	-3	.	.
COc1ccc(C)cc1-n1nnnc1SCc1cc(=O)n2cc(C)ccc2n1	i	5.2*	-3	5	-1.9	-1	-18	-35
CCn1c(=O)cc(OCC(=O)Nc2ccccc2C#N)c2ccccc21	i	2.2*	-3	7	-1.1	-1	?	-43
COc1ccc(NC(=O)c2c(F)c(F)c(F)c(F)c2F)cc1Cl	i	-0.19	-2	9	0.31	1	.	.
O=C(O)C1CCC(=O)N1C1CCCC1 (stereo not given)	i	5*	-3	-12	0.75	-4	-29*	?
COc1ccc(OCCC(=O)Nc2cc(C)on2)cc1	i	-0.03	0	-2	0.68	15	.	.
O=c1nc2n(-c3cccc(Cl)c3)c3cccc(Cl)c3cc-2c(=O)[nH]1	i	.	.	.	.	.	.	.
COc1ccc(-c2cc(C(F)(F)F)n3ncc(C(=O)NCc4ccco4)c3n2)cc1	i	2.9*	0	10	-0.69	-4	10	4.9
CCN(Cc1ccccc1)S(=O)(=O)c1ccc(C(=O)Nc2nnc(C3CC3)o2)cc1	i	0.18	-1	19	0.53	2	.	.
CCCN1CC=C2C(C#N)=C(N)C(C#N)(C#N)C(c3cccc(OC)c3OC)C2C1 (stereo not given)	i	89*	-8	7	-0.9	6	666*	628*
